Kir21 block: inhibitors of mouse Kir2.1 inward-rectifier potassium channel | B-score at 10 µM | 0.85% of 310,000 active | HEK293-Kir2.1, FluxOR thallium flux fluorescence; active compounds read low | AID 1672;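 active = fluorescence ratio B-score at or below minus 3 SD of library scores, with starting-brightness B-score within 2 SD, cut at about -4.2 in these data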;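 also: channel flux triggered by added potassium and thallium sulfate stimulus; B-score of peak minus minimum fluorescence over baseline after thallium stimulus; more negative B-score means stronger Kir2.1 block with less thallium influx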
Target sequence (P35561 whole entry, looked up): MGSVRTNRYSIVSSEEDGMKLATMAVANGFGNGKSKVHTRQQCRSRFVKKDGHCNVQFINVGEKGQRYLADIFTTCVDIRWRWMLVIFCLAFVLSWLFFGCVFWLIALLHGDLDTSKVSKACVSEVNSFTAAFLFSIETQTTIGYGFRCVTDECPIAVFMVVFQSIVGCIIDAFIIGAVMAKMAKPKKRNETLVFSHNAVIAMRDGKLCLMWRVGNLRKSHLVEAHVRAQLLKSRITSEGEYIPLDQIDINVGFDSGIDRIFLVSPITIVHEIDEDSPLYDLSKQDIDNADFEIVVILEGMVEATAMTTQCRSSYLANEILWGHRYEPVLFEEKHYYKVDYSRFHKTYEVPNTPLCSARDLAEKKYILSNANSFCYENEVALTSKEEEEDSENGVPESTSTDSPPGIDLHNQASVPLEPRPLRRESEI
KCNK9 inh: human KCNK9 channel inhibition; Q9NPC2; B-score at 10 µM; 1.2% of 310,000 active; HEK293 KCNK9, FluxOR thallium flux fluorescence; active compounds read low;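 active = ratio B-score over 3 SD below the library mean, with starting fluorescence within 5 SD of its mean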;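 also: negative B-score means less thallium flux so channel inhibition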
KCNQ1 inh: inhibitors of human KCNQ1 potassium channel; P51787; CHO-K1 KCNQ1, FluxOR thallium flux fluorescence; active compounds read high; B-score at 10 µM; 1.3% of 310,000 active; AID 2642;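 active = compounds whose thallium flux B-score, printed positive for inhibition, exceeds three library SD while starting fluorescence stays within three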;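 also: channel opened by potassium depolarization with thallium stimulus after 20 min compound exposure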
KCNK3 block: human KCNK3 channel inhibition, primary screen; 0.84% of 340,000 active; CHO-KCNK3 thallium flux, FluxOR fluorescence; active compounds read low; B-score at 10 µM;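 active = B-score under library mean minus 4 SD, starting fluorescence ratio at most library mean plus 5 SD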;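 also: more negative B-score means stronger inhibition of thallium flux through KCNK3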
Target sequence (O14649 whole entry, looked up): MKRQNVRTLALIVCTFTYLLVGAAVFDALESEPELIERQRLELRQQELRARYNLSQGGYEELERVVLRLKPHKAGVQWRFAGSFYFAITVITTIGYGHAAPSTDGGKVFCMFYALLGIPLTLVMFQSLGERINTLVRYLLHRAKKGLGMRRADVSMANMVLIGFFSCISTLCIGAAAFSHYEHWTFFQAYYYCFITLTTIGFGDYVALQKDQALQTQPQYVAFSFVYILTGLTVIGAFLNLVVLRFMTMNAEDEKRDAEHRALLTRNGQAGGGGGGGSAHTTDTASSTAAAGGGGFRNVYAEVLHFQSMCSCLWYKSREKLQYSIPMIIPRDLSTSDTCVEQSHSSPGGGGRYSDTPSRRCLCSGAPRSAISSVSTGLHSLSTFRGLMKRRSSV
KCNQ1 pot: potentiates or activates the human KCNQ1 potassium channel; AID 2648; B-score at 10 µM; 0.35% of 310,000 active; P51787; CHO-K1 KCNQ1, thallium flux FluxOR fluorescence; active compounds read high;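 active = fluorescence ratio B-score, a plate-corrected score, at least three library SD, with initial intensity B-score within 5 SD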
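Material: CHO-K1 cells stably expressing KCNQ1. Medium: assay buffer for compound exposure, DMSO matched across wells. Reagent: K+/Tl+ depolarizing stimulus. Compound dosing: single-concentration screen. Times: 37 °C overnight plating, 90-min dark dye load, 20-min compound pretreatment. Technique: FluxOR Tl+ flux fluorescence.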
hERG protect: hERG (human) protection from proarrhythmic block; Q12809; CHO-hERG, FluxOR thallium flux, dofetilide IC70 present; activation (rescue from dofetilide block), less the hit threshold, % at 10 µM; 0.51% of 310,000 active; AID 1511;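 active = activation above the mean of controls blocked by dofetilide plus 5 SD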;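 also: thallium influx through hERG after potassium depolarization seen as dye fluorescence rise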
KCNQ1 block val: human KCNQ1 channel inhibition, validation assay; shares compounds with KCNQ1 inh; KCNQ1 cell line, FluxOR thallium flux fluorescence; inhibition, % at 10 µM; 93% of 1,600 active;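 active = primary screen active, with duplicate mean exceeding buffer control mean plus 3 SD of buffer wells, cut at about 28% in these data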;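 also: 0% = buffer control ratio and 100% = XE991 inhibitor control ratio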
CHO KCNQ1 ctr: activity in parental CHO cells lacking KCNQ1. shares compounds with KCNQ1 inh. parental CHO-K1, FluxOR thallium flux fluorescence ratio; active compounds read low; zero means no signal rise above baseline. fluorescence ratio (Tl flux) at 10 µM. 21% of 1,600 active. AID 588366;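 active = mean of duplicate thallium-flux fluorescence ratios in parental host cells more than 5 SD below the buffer control mean, cut at about 0.38 in these data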;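 also: ratio is peak minus minimum fluorescence divided by baseline fluorescence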
KCNQ1 ephys val: blocks human KCNQ1 current in automated patch clamp. 20% of 490 active. calls only at 10 µM. shares compounds with KCNQ1 inh. KCNQ1-CHO cells. AID 624120;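 active = KCNQ1 current drop exceeding 3 SD of negative control wells, seen in both duplicate runs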;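 also: steady state current during a 2 s step from -80 to +40 mV; negative values mean current inhibition and positive values mean potentiation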
KCNQ2 spec: KCNQ1 inhibitor that also blocks rat KCNQ2 channel; KCNQ2 cells, FluxOR thallium flux fluorescence; inhibition, % at 10 µM; shares compounds with KCNQ1 inh; 71% of 1,600 active;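 active = mean percent inhibition of the KCNQ2 thallium signal more than 5 SD above the buffer-only control wells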;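 also: KCNQ2 expressed in CHO cells; 0% = buffer control wells and 100% = XE-991 inhibitor control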
KCNQ1-KCNE1 inh: KCNQ1 inhibitor that also blocks human KCNQ1/KCNE1 channel | AID 652147 | shares compounds with KCNQ1 inh | inhibition, % at 10 µM | KCNQ1/KCNE1 cells, FluxOR thallium flux fluorescence | 77% of 1,600 active;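 active = mean percent inhibition of duplicate wells above the buffer-only control mean plus 3 SD of those controls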;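 also: 0% = buffer only wells and 100% = XE-991 inhibitor control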
KCNK9 block conf: human KCNK9 inhibitor confirmation; shares compounds with KCNK9 inh; 43% of 4,900 active; HEK293 KCNK9 cells, FluxOR thallium flux fluorescence; inhibition, % at 10 µM;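 active = thallium signal inhibited by more than 5 SD of the compound-free buffer control wells, on both duplicate plates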;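 also: 0% = assay buffer control wells without compound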
Kir2-1 spec: tests whether KCNK9 modulators also affect mouse Kir2.1; shares compounds with KCNK9 inh; Kir2.1 cells, FluxOR thallium flux fluorescence; inhibition, % at 10 µM; 4% of 4,900 active; AID 492993;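 active = thallium signal drop more than 5 SD beyond the mean of the no-compound control wells, seen in both duplicate plates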;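 also: signal is fluorescence rise after thallium addition divided by baseline fluorescence; plate controls were assay buffer only for no effect and full block by chlorpromazine control for full effect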
HEK293 Tl ctr: second counter-screen for KCNK9 modulators: effect in non-induced cells | inhibition, % at 10 µM | shares compounds with KCNK9 inh | non-induced KCNK9-HEK293, FluxOR thallium flux | 40% of 4,900 active;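 active = thallium signal drop beyond 5 SD of the untreated control mean, on both duplicate plates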;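 also: plate controls were buffer only IC0 wells for no effect and SID17386958 at its maximal inhibitory level for full effect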
KCNK3 confirm: human KCNK3 channel inhibition, confirmation assay; shares compounds with KCNK3 block; CHO-KCNK3 thallium flux, FluxOR fluorescence; 0% buffer, 100% carvedilol maximal block; ratio percent of control, % at 10 µM; 99% of 2,400 active; AID 651638;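 active = ratio percent of control, averaged over triplicates, above buffer control mean plus 5 SD, cut at about 64% in these data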;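 also: ratio is the fluorescence rise from min to max over baseline after thallium stimulus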
KCNK3 uninduced: KCNK3 inhibitor counter-screen hit in non-induced cells; shares compounds with KCNK3 block; non-induced KCNK3 parental cells, FluxOR thallium flux; active compounds read low; thallium flux ratio (lower = more inhibition) at 10 µM; 40% of 2,400 active;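 active = thallium flux ratio, averaged over three wells, more than 5 SD below the buffer control mean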;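 also: host cells are CHO cells without KCNK3 induction; ratio is peak minus trough fluorescence over baseline then normalized to buffer controls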
* hit, by the source's call; i = inactive; x = not tested or not shown; + = active, no number. Shown are actives, neighbours in structure and some others; about 3.7% of the full set was active somewhere.

SMILES	Kir21 block	KCNK9 inh	KCNQ1 inh	KCNK3 block	KCNQ1 pot	hERG protect	KCNQ1 block val	CHO KCNQ1 ctr	KCNQ2 spec	KCNQ1-KCNE1 inh	KCNK3 confirm	KCNK3 uninduced	others
CCN(Cc1ccccc1)C(=O)COc1cc(=O)n(CC)c2ccccc12	1	i	i	i	i	-8	x	x	x	x	x	x	KCNK9 block conf=i;Kir2-1 spec=i;HEK293 Tl ctr=i
Cc1ccc(S(=O)(=O)Oc2ccccc2/C=N/Nc2ccc(C(=O)O)cc2)cc1	1.2	i	i	i	i	-4	x	x	x	x	x	x
O=C(NCCSCc1ccco1)Nc1cc(Cl)cc(Cl)c1	0.1	-8.2*	8*	-13*	i	-19	134*	0.42	i	91%*	100*	i	KCNQ1 ephys val=i;KCNK9 block conf=68%*;Kir2-1 spec=i;HEK293 Tl ctr=32%*
Cc1c(C(=O)c2ccc(Cl)c(Cl)c2)cnc2cc3c(cc12)OCO3	-0.01	-9.9*	i	-11*	i	-6	x	x	x	x	100*	i	KCNK9 block conf=73%*;Kir2-1 spec=i;HEK293 Tl ctr=44%*
COc1ccc(C(=O)C2CCCN(C(=O)CCc3scnc3C)C2)c(C)c1 (centres undefined)	-1.7	i	i	i	i	-10	x	x	x	x	x	x	KCNK9 block conf=i;Kir2-1 spec=i;HEK293 Tl ctr=i
CSCC(=O)Nc1ccc(F)c(Cl)c1	2	i	i	i	i	-7	x	x	x	x	x	x	KCNK9 block conf=i;Kir2-1 spec=i;HEK293 Tl ctr=i
N#CCc1ccc(Oc2ncc(C(F)(F)F)cc2Cl)cc1	0.38	i	i	i	i	-6	x	x	x	x	x	x
COc1ccc(Nc2nc(-c3cccc(OC)c3O)nc3ccccc23)cc1	-0.07	i	7*	-9.9*	i	-4	168*	0.3*	116%*	+	133*	0.15*
O=C(CNC(=O)c1ccco1)OCC(=O)c1ccc([N+](=O)[O-])cc1	1.9	i	i	i	i	-8	x	x	x	x	x	x
CC(C)c1ccc2c(c1)C1(NN=C(c3ccccc3)S1)C(=O)N2 (centres undefined)	0.95	i	18*	-12*	i	-22	68*	0.35*	78%*	42%*	138*	0.095*
CCOC(=O)c1c(C)[nH]c(C)c1S(=O)(=O)N(C)CC(=O)N(C)Cc1ccccc1	-1.4	i	i	i	i	-10	x	x	x	x	x	x
O=C(c1ccco1)N1CCN(C(=O)c2cc3sccc3n2Cc2ccccc2)CC1	-0.01	i	i	i	i	-19	x	x	x	x	x	x
Cc1nc2ccc(S(=O)(=O)Nc3cccc(-c4nc5cccnc5s4)c3C)cc2s1	0.84	i	12*	-9.6*	i	-21	145*	0.32*	105%*	+	114*	i
Clc1nc(-c2cccnc2)nc2scc(-c3ccccc3)c12	-0.08	i	i	i	i	-9	x	x	x	x	x	x
Cc1ccc(C)c(N2CCN(C(=O)C3CCN(c4nc(C)cc(C)n4)CC3)CC2)c1	1.8	i	i	i	i	-13	x	x	x	x	x	x
O=C(Nc1cccc(C(=O)Nc2cccc(Br)c2)c1)c1ccccc1	-1.4	i	13*	-12*	i	-6	116*	0.5	111%*	151%*	118*	i	KCNQ1 ephys val=i
O=C(c1cnc(N2CCN(c3ccccn3)CC2)c2ccccc12)N1CCN(c2cccc(Cl)c2)CC1	-0.04	i	10*	-9.3*	i	-3	102*	0.38*	119%*	130%*	97*	i
Cc1ccc2c(c1)N(S(=O)(=O)c1cc(-c3onc(C)c3C)ccc1C)CCO2	0.09	-7.5*	7*	-11*	i	-10	77*	0.35*	106%*	93%*	106*	i
CCOc1ccc(C(=O)Nc2cccc(-c3nc4cccnc4o3)c2)cc1Cl	-0.4	-16*	9*	-10*	i	-18	135*	0.47	110%*	190%*	125*	i	KCNQ1 ephys val=i;KCNK9 block conf=46%*;Kir2-1 spec=i;HEK293 Tl ctr=i
NS(=O)(=O)c1ccc(CCNC(=O)CNC(=O)Cc2cccc3ccccc23)cc1	-0.23	i	i	i	i	-3	x	x	x	x	x	x
O=C(NC(=O)N1CCCCCC1)c1ccc(Cl)cc1	0.57	i	i	i	i	-8	x	x	x	x	x	x
Cc1cc(Br)ccc1NC(=O)CN(C)C(=O)CN1C(=O)NC(C)(C2CC2)C1=O (centres undefined)	x	x	x	i	x	x	x	x	x	x	x	x
CCN(Cc1ccccc1)C(=O)c1ccc(C(=O)N(CC)Cc2ccccc2)cc1	-1.5	i	i	i	i	-9	x	x	x	x	x	x
O=[N+]([O-])c1ccc(/C=N/Nc2nc(N3CCCC3)nc(N3CCCC3)n2)o1	-1.2	i	i	i	i	-12	x	x	x	x	x	x
Cc1ccc(S(=O)(=O)N2CCOCC2)cc1C(=O)N1CCN(c2ccc(C(F)(F)F)cn2)CC1	x	x	x	i	x	x	x	x	x	x	x	x
CCCNC(=S)N1CCN(c2nc(C)nc3sc4c(c23)CCCC4)CC1	0.47	i	8*	-9.5*	i	-13	112*	0.41	135%*	170%*	134*	0.14*	KCNQ1 ephys val=i
CCOc1cccc(C(=O)NC(=S)Nc2ccc3c(c2)OCCO3)c1	0.22	i	i	i	i	-6	x	x	x	x	x	x	KCNK9 block conf=i;Kir2-1 spec=i;HEK293 Tl ctr=i

From PubChem BioAssay
